Reference: PubChem BioAssay AID493081 (Broad Institute, 2011)
Calls of active or inactive are those of the source.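 How the source made its calls: active means fitted half-maximal dose of growth inhibition at or below ten times the top valid tested dose; inconclusive means flat fit with moderate inhibition, or poor fit quality; inactive means the rest.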

test system: not listed separately; assay: Candida CaCi-2 inhibitors alongside fluconazole – CaCi-2 isolate, dry powder retest, no file, confirmation (AID 493081); conditions: C. albicans CaCi-2 + fluconazole, Alamar Blue, 48 h; at 12 µM (top of the series)
Outline: (§1)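 Assay system: Candida albicans clinical isolate CaCi-2, fluconazole-resistant strain; quantity: starting inoculum OD600 0.00015; reagent: fluconazole at 8 µg/mL throughout the growth period; dosing: test compounds added by pin transfer; timing: 48 h compound at 37 °C, 2 h Alamar Blue, RT; measured by: Alamar Blue fluorescence, excitation 544 nm, emission 590 nm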

| Compound | activity change, negative = growth inhibition |
| --- | --- |
| O=C1OCCC1n1nc(-c2ccccc2)c2ccccc21 (stereo not given) | -11.6% (inactive) |
| COC(=O)CCCn1nc(-c2ccccc2)c2ccccc21 | -23.8% (inactive) |
| COC(=O)C(C)(C)n1nc(-c2ccccc2)c2ccccc21 | -6.64% (inactive) |
| O=C(Cn1nc(-c2ccccc2)c2ccccc21)OC1CCC1 | -23.5% (inactive) |
| COC(=O)Cn1nc(-c2ccccc2)c2ccc(C(F)(F)F)cc21 | -26.8% (inactive) |
| O=C(O)Cn1nc(-c2ccccc2)c2ccccc21 | -9.2% (inactive) |
| CCC(=O)Cn1nc(-c2ccccc2)c2ccccc21 | -16.1% (inactive) |
| CCCCn1nc(-c2ccccc2)c2ccccc21 | 19.1% (inactive) |
| COc1ccc(-c2n[nH]c3ccccc23)cc1 | -24.1% (inactive) |
| FC(F)(F)c1ccc(-c2n[nH]c3ccccc23)cc1 | -27.3% (inactive) |
| O=C(Cn1c2ccccc2c2ccncc21)N1CCCCC1 | -31.9% (inactive) |
| COC(=O)Cn1nc(-c2ccccc2)c2cccc(C(F)(F)F)c21 | 1.65% (inactive) |

test system: C. albicans CaCi-2 (fluconazole-resistant clinical isolate) + fluconazole, Alamar Blue, 48 h; assay: as above; conditions: not given
Outline: as §1

| Compound | AC50 [nM] |
| --- | --- |
| CCN(CC)C(=O)Cn1c2ccccc2c2nc3n(c(=O)c21)CCS3 | 7430 |
| CCN(CC)C(=O)Cn1c2ccc(F)cc2c2nc3n(c(=O)c21)CCS3 | 69 |
| O=C(Cn1c2ccc(F)cc2c2nc3n(c(=O)c21)CCS3)N1CCCC1 | 608 |
| O=C(Cn1c2ccccc2c2nc3n(c(=O)c21)CCS3)N1CCOCC1 | 1610 |
| O=C(Cn1c2ccccc2c2nc3n(c(=O)c21)CCS3)N1CCCCC1 | 606 |
| COC(=O)Cn1nc(-c2cccc(F)c2)c2ccccc21 | 8120 |
| O=C(Cn1c2ccc(F)cc2c2nc3n(c(=O)c21)CCS3)N1CCCCCC1 | 629 |
| O=C(Cn1c2ccccc2c2nc3n(c(=O)c21)CCS3)N1CCCC1 | 835 |
| COC(=O)Cn1nc(-c2ccccc2)c2ccccc21 | 1270 |
| COC(=O)Cn1nc(-c2ccccc2C)c2ccccc21 | 6140 |
| COC(=O)Cn1nc(-c2ccc(F)cc2)c2ccccc21 | 8180 |
| CC1CCN(C(=O)Cn2c3ccccc3c3nc4n(c(=O)c32)CCS4)CC1 | 1790 |
| O=C(Cn1c2ccc(F)cc2c2nc3n(c(=O)c21)CCS3)N1CCCCC1 | 413 |
